In ChEMBL document CHEMBL4390654, “Microwave-assisted solid-phase synthesis of antisense acpP peptide nucleic acid-peptide conjugates active against colistin- and tigecycline-resistant E. coli and K. pneumoniae” (Eur J Med Chem, 2019):

Experiments:
Klebsiella pneumoniae [1] = test: Antibacterial activity against Klebsiella pneumoniae ATCC 13883 assessed as reduction in microbial growth incubated for 20 hrs; type: functional; conditions: ATCC 13883, 20 h
Procedure, shortened: (§1)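 Broth microdilution MIC after a modified Hancock protocol for cationic peptides, in non-binding polystyrene plates. Inoculum ~2 × 10^5 CFU/mL in Mueller-Hinton broth with Mg²⁺ and Ca²⁺ at 4 mg/L each. Compounds dissolved in water, diluted in 0.01% acetic acid, 0.2% BSA (final), added as 10× aliquots. Covered plates incubated 20 h at 35 °C (± 2 °C) with shaking at 220 rpm. MIC read as lowest inhibiting concentration.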

Escherichia coli [2] = test: Antibacterial activity against NDM-1 producing multi-drug resistant Escherichia coli NMI 5428/11 ST410 assessed as reduction in microbial growth incubated for 20 hrs; type: functional; conditions: NMI 5428/11 ST410, 20 h
Procedure, shortened: (§2)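 Broth microdilution MIC (modified Hancock protocol) in non-binding polystyrene plates. Inoculum ~2 × 10^5 CFU/mL in Mueller-Hinton broth with Mg²⁺ and Ca²⁺ at 4 mg/L each. Compounds dissolved in water, diluted in 0.01% acetic acid/0.2% BSA (final), added as 10× stocks. Covered plates incubated 20 h at 35 °C (± 2 °C) with 220 rpm circular shaking before MIC read.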

Klebsiella pneumoniae [3] = test: Antibacterial activity against multi-drug resistant Klebsiella pneumoniae NMI 3081/09 assessed as reduction in microbial growth incubated for 20 hrs; type: functional; conditions: NMI 3081/09, 20 h; procedure, shortened: as §2
Pseudomonas aeruginosa [4] = test: Antibacterial activity against multi-drug resistant Pseudomonas aeruginosa NMI 506/17 assessed as reduction in microbial growth incubated for 20 hrs; type: functional; conditions: NMI 506/17, 20 h; procedure, shortened: as §2
[5] = Ratio of MIC for Escherichia coli ATCC 25922 to MIC against Escherichia coli NMI 3898/15; type: functional
Escherichia coli [6] = test: Antibacterial activity against multi-drug resistant Escherichia coli NMI 3548/14 assessed as reduction in microbial growth incubated for 20 hrs; type: functional; conditions: NMI 3548/14, 20 h; procedure, shortened: as §2
Escherichia coli [7] = test: Antibacterial activity against Escherichia coli lacking a functional SbmA assessed as reduction in microbial growth incubated for 20 hrs; procedure, shortened: as §1
Klebsiella pneumoniae [8] = test: Antibacterial activity against multi-drug resistant Klebsiella pneumoniae NMI 2697/14 assessed as reduction in microbial growth incubated for 20 hrs; type: functional; conditions: NMI 2697/14, 20 h; procedure, shortened: as §2
Acinetobacter baumannii [9] = test: Antibacterial activity against Acinetobacter baumannii NMI 3658/17 assessed as reduction in microbial growth incubated 20 hrs; type: functional; conditions: NMI 3658/17, 20 h; procedure, shortened: as §1
Staphylococcus aureus = test: Antibacterial activity against Staphylococcus aureus ATCC 29213 assessed as reduction in microbial growth incubated for 20 hrs; type: functional; conditions: ATCC 29213, 20 h; procedure, shortened: as §1
Escherichia coli [10] = test: Antibacterial activity against Escherichia coli ATCC 25922 assessed as reduction in microbial growth incubated for 20 hrs; type: functional; conditions: ATCC 25922, 20 h; procedure, shortened: as §2
Acinetobacter baumannii [11] = test: Antibacterial activity against Acinetobacter baumannii ATCC 19606 assessed as reduction in microbial growth incubated for 20 hrs; type: functional; conditions: ATCC 19606 = CIP 70.34 = JCM 6841, 20 h; procedure, shortened: as §1
[12] = Hemolytic activity against RBC (unknown origin) at 100 uM; type: ADME, cell-based, Erythrocyte; conditions: red blood cells (erythrocytes); read-out: Activity
Pseudomonas aeruginosa [13] = test: Antibacterial activity against Pseudomonas aeruginosa PAO1 assessed as reduction in microbial growth incubated for 20 hrs; type: functional; conditions: PAO1, 20 h; procedure, shortened: as §1
[14] = Ratio of MIC for Escherichia coli lacking functional SbmA to MIC for Escherichia coli ATCC 25922
Pseudomonas aeruginosa [15] = test: Antibacterial activity against Pseudomonas aeruginosa ATCC 27853 assessed as reduction in microbial growth incubated for 20 hrs; type: functional; conditions: ATCC 27853, 20 h; procedure, shortened: as §1
Escherichia coli [16] = test: Antibacterial activity against NDM-5 producing multi-drug resistant Escherichia coli NMI 636/15 ST405 assessed as reduction in microbial growth incubated for 20 hrs; type: functional; conditions: NMI 636/15 ST405, 20 h; procedure, shortened: as §2
Escherichia coli [17] = test: Antibacterial activity against NDM-1 producing multi-drug resistant Escherichia coli NMI 3371/16 ST101 assessed as reduction in microbial growth incubated for 20 hrs; type: functional; conditions: NMI 3371/16 ST101, 20 h; procedure, shortened: as §2
Escherichia coli [18] = test: Antibacterial activity against multi-drug resistant Escherichia coli NMI 3898/15 assessed as reduction in microbial growth incubated for 20 hrs; type: functional; conditions: NMI 3898/15, 20 h; procedure, shortened: as §2
[19] = Ratio of MIC for Escherichia coli ATCC 25922 to MIC for Klebsiella pneumoniae ATCC 13883; type: functional

Row | Compound | MIC (Klebsiella pneumoniae [1]) | MIC (Escherichia coli [2]) | MIC (Klebsiella pneumoniae [3]) | MIC (Pseudomonas aeruginosa [4]) | Ratio [5] | MIC (Escherichia coli [6]) | MIC (Escherichia coli [7]) | MIC (Klebsiella pneumoniae [8]) | MIC (Acinetobacter baumannii [9]) | MIC (Staphylococcus aureus) | MIC (Escherichia coli [10]) | MIC (Acinetobacter baumannii [11]) | hemolysis at 100 µM [12] | MIC (Pseudomonas aeruginosa [13]) | Ratio [14] | MIC (Pseudomonas aeruginosa [15]) | MIC (Escherichia coli [16]) | MIC (Escherichia coli [17]) | MIC (Escherichia coli [18]) | Ratio [19]
1 | CC[C@H](C)[C@H](NC(=O)[C@@H]1CCCN1C(=O)[C@H](CCCNC(=N)N)NC(=O)[C@@H]1CCCN1C(=O)[C@H](Cc1cnc[nH]1)NC(=O)[C@H](CO)NC(=O)[C@@H](NC(=O)[C@@H]1CCCN1C(=O)[C@H](CCCNC(=N)N)NC(=O)[C@@H]1CCCN1C(=O)[C@H](CO)NC(=O)[C@H](Cc1ccc(O)cc1)NC(=O)[C@@H]1CCCN1C(=O)[C@H](CCCNC(=N)N)NC(=O)[C@@H]1CCCN1C(=O)[C@H](CCCNC(=N)N)NC(=O)CCCCCNC(=O)[C@@H](N)CCCNC(=N)N)[C@@H](C)O)C(=O)N[C@@H](CCCNC(=N)N)C(=O)N[C@H](C(=O)N[C@@H](CS)C(=O)N[C@H](C(=O)N[C@@H](CS)C(=O)N[C@@H](C)C(=O)N[C@H](C(=O)N[C@@H](C)C(=O)N[C@@H](CS)C(=O)N[C@H](C(=O)N[C@@H](CS)C(=O)N[C@H](C(N)=O)[C@@H](C)O)[C@@H](C)O)[C@@H](C)O)[C@@H](C)O)C(C)C | 2 to 4 mg/L | 1 mg/L | 8 mg/L | > 64 mg/L | 2 to 8 | 1 to 2 mg/L | > 64 mg/L | 32 mg/L | 32 mg/L | > 64 mg/L | 4 mg/L | 64 mg/L | < 1% | > 64 mg/L | > 16 | > 64 mg/L | 1 mg/L | 0.5 mg/L | 4 mg/L | –
2 | CC[C@H](C)[C@H](NC(=O)[C@@H]1CCCN1C(=O)[C@H](CCCNC(=N)N)NC(=O)[C@@H]1CCCN1C(=O)[C@H](Cc1cnc[nH]1)NC(=O)[C@H](CO)NC(=O)[C@@H](NC(=O)[C@@H]1CCCN1C(=O)[C@H](CCCNC(=N)N)NC(=O)[C@@H]1CCCN1C(=O)[C@H](CO)NC(=O)[C@H](Cc1ccc(O)cc1)NC(=O)[C@@H]1CCCN1C(=O)[C@H](CCCNC(=N)N)NC(=O)[C@@H]1CCCN1C(=O)[C@H](CCCNC(=N)N)NC(=O)CCCCCNC(=O)[C@@H](N)CCCNC(=N)N)[C@@H](C)O)C(=O)N[C@@H](CCCNC(=N)N)C(=O)N[C@H](C(=O)N[C@@H](CSC1CC(=O)N(CCC(=O)NCCOCCOC(=O)N[C@@H](CS)C(=O)N[C@H](C(=O)N[C@@H](CS)C(=O)N[C@@H](C)C(=O)N[C@H](C(=O)N[C@@H](C)C(=O)N[C@@H](CS)C(=O)N[C@H](C(=O)N[C@@H](CS)C(=O)N[C@H](C(N)=O)[C@@H](C)O)[C@@H](C)O)[C@@H](C)O)[C@@H](C)O)C1=O)C(N)=O)C(C)C (stereo partly specified) | 4 to 8 mg/L | – | 64 mg/L | – | 2 to 8 | 2 to 8 mg/L | > 64 mg/L | 32 to 64 mg/L | – | > 64 mg/L | 16 mg/L | > 64 mg/L | < 1% | > 64 mg/L | – | – | – | – | 8 to 32 mg/L | 2 to 4
3 | CC[C@@H](C)[C@@H](NC(=O)[C@H]1CCCN1C(=O)[C@@H](CCCNC(=N)N)NC(=O)[C@H]1CCCN1C(=O)[C@@H](Cc1cnc[nH]1)NC(=O)[C@@H](CO)NC(=O)[C@H](NC(=O)[C@H]1CCCN1C(=O)[C@@H](CCCNC(=N)N)NC(=O)[C@H]1CCCN1C(=O)[C@@H](CO)NC(=O)[C@@H](Cc1ccc(O)cc1)NC(=O)[C@H]1CCCN1C(=O)[C@@H](CCCNC(=N)N)NC(=O)[C@H]1CCCN1C(=O)[C@@H](CCCNC(=N)N)NC(=O)CCCCCNC(=O)[C@H](N)CCCNC(=N)N)[C@H](C)O)C(=O)N[C@H](CCCNC(=N)N)C(=O)N[C@@H](C(=O)N[C@H](CS)C(=O)N[C@@H](C(=O)N[C@H](CS)C(=O)N[C@H](C)C(=O)N[C@@H](C(=O)N[C@H](C)C(=O)N[C@H](CS)C(=O)N[C@@H](C(=O)N[C@@H](CS)C(=O)N[C@@H](C(N)=O)[C@H](C)O)[C@H](C)O)[C@H](C)O)[C@H](C)O)C(C)C | 8 to 16 mg/L | – | > 64 mg/L | – | – | 64 mg/L | > 64 mg/L | > 64 mg/L | – | > 64 mg/L | > 64 mg/L | > 64 mg/L | < 1% | > 64 mg/L | > 16 | – | – | – | > 64 mg/L | –
4 | CC[C@@H](C)[C@@H](NC(=O)[C@@H](CCCCN)NC(=O)[C@@H]([C@H](C)CC)N(C(=O)[C@@H](CCCNC(=N)N)NC(=O)CCCCCNC(=O)[C@H](N)CCCNC(=N)N)C(=O)[C@@H](CCCNC(=N)N)NC(=O)CCCCCNC(=O)[C@H](N)CCCNC(=N)N)C(=O)N[C@H](CC(C)C)C(=O)N[C@H](Cc1ccccc1)C(=O)N[C@H](CCC(N)=O)C(=O)N[C@H](CC(N)=O)C(=O)N[C@H](CCCNC(=N)N)C(=O)N[C@H](CCCNC(=N)N)C(=O)N[C@H](CCSC)C(=O)N[C@H](CCCCN)C(=O)N[C@H](Cc1c[nH]c2ccccc12)C(=O)N[C@H](CCCCN)C(=O)N[C@H](CCCCN)C(N)=O | 4 mg/L | 1 to 2 mg/L | 16 mg/L | 4 mg/L | – | 1 mg/L | 2 mg/L | 16 mg/L | 2 mg/L | 2 to 4 mg/L | 2 to 4 mg/L | 2 mg/L | < 1% | 1 mg/L | – | 2 mg/L | 2 mg/L | 2 mg/L | 2 mg/L | –
